The source of these data is ChEMBL document CHEMBL2046299, “Construction and functionalization of fused pyridine ring leading to novel compounds as potential antitubercular agents” (Bioorg Med Chem Lett, 2012).

Usually MIC90 stands for the lowest concentration that inhibits either 90% of growth or 90% of the strains tested, depending on the study. As usually defined, the IC50 is the midpoint of a concentration-inhibition curve.

In brackets after ≈: the same amount, converted by molar mass. Some results are limits rather than exact numbers.

The subject of the first series is Mycobacterium tuberculosis. In words: Antitubercular activity against Mycobacterium tuberculosis H37Rv ATCC 27294 assessed as minimum concentration required to inhibit 90% growth after 1 week by fluorescence-based microplate Alamar Blue assay. Format: functional. Conditions: H37Rv ATCC 27294, 168 h. A digest of the protocol: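 M. tuberculosis H37Rv, MABA with fluorescence read-out. MIC taken as the lowest concentration cutting fluorescence by 90% relative to bacteria-only controls. Rifampicin, isoniazid and moxifloxacin served as reference compounds.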
(In general: Alamar Blue is a resazurin reagent that responds to reducing activity.)
For `CCOC(=O)c1cc(Cl)[n+]([O-])c2ccc(C)cc12`, the MIC90 came out at 4.33 µg/mL (≈ 16.3 µM). Consider `CCOC(=O)c1cc(Cl)[n+]([O-])c2ccccc12`, for which the MIC90 stood at 9.2 µg/mL (≈ 36.6 µM). On the same count and under the same terms, next, `CCOC(=O)c1cc(Cl)[n+]([O-])c2ccc(F)cc12`: 10.9 µg/mL (≈ 40.4 µM); `O=C(O)c1cc(O)n(O)c(=O)c1`: > 100 µg/mL. For the compound `Cc1cc(C(=O)O)cc(=O)[nH]1`, the MIC90 is > 50 µg/mL. As to `O=C(O)c1cc(=O)[nH]c2c1CCC2`, the MIC90 is > 50 µg/mL. Same read-out and setting: the result for `O=C(O)c1cc(=O)[nH]c2c1CCCC2` reads > 50 µg/mL. As to `O=C(O)c1cc(=O)[nH]c2c1CCCCCC2`, the MIC90 is > 50 µg/mL. Regarding `COC(=O)c1cc(C)[n+]([O-])c(Cl)c1`, the MIC90 is > 100 µg/mL.

As for `COC(=O)c1cc(Cl)[n+]([O-])c2c1CCC2`, the MIC90 is > 100 µg/mL. Still for that read-out and setting: the result for `COC(=O)c1cc(Cl)[n+]([O-])c2c1CCCC2` reads > 100 µg/mL; that for `COC(=O)c1cc(Cl)[n+]([O-])c2c1CCCCCC2`, > 50 µg/mL; that for `COC(=O)c1cc(C)n(O)c(=O)c1`, > 100 µg/mL. In the case of `CCOc1cc(C(=O)O)c2c([n+]1[O-])CCC2`, the MIC90 is > 100 µg/mL. For the compound `CCOc1cc(C(=O)O)c2c([n+]1[O-])CCCC2`, the MIC90 was > 100 µg/mL. Same read-out and setting: the result for `Cc1cc(C(=O)O)cc(=O)n1O` reads > 50 µg/mL; that for `O=C(O)c1cc(=O)n(O)c2c1CCC2`, > 100 µg/mL. The same measure, in the same setting: next, `O=C(O)c1cc(=O)n(O)c2c1CCCC2`: > 100 µg/mL; `CCOc1cc(C(=O)O)cc(OCC)[n+]1[O-]`: > 100 µg/mL; `O=C(O)c1cc(O)nc2ccccc12`: > 50 µg/mL. On to `Cc1ccc2[nH]c(=O)cc(C(=O)O)c2c1`, for which the MIC90 was > 50 µg/mL. With `O=C(O)c1cc(=O)[nH]c2ccc(F)cc12`, the MIC90 is > 50 µg/mL. `O=C(O)c1cc(=O)[nH]c2ccc([N+](=O)[O-])cc12`: the MIC90 was > 50 µg/mL.

Turning to `O=C(O)c1cc(=O)n(O)c2ccccc12`, the MIC90 is > 100 µg/mL. As to `Cc1ccc2c(c1)c(C(=O)O)cc(=O)n2O`, the MIC90 is > 100 µg/mL. The same measure, in the same setting: next, `O=C(O)c1cc(=O)n(O)c2ccc(F)cc12`: > 100 µg/mL; `Cc1cc(C(=O)O)cc(Cl)[n+]1[O-]`: > 100 µg/mL. For the compound `O=C(O)c1cc(Cl)[n+]([O-])c2c1CCC2`, the MIC90 is > 50 µg/mL. On to `O=C(O)c1cc(Cl)[n+]([O-])c2c1CCCC2`, for which the MIC90 was > 100 µg/mL. Turning to `O=C(O)c1cc(Cl)[n+]([O-])c2c1CCCCCC2`, the MIC90 was > 100 µg/mL. With `O=C(O)c1cc(Cl)[n+]([O-])c2ccccc12`, the MIC90 was > 100 µg/mL.

For the compound `Cc1ccc2c(c1)c(C(=O)O)cc(Cl)[n+]2[O-]`, the MIC90 was > 100 µg/mL. For the compound `O=C(O)c1cc(Cl)[n+]([O-])c2ccc(F)cc12`, the MIC90 is > 100 µg/mL. In the case of `NNC(=O)c1cc(=O)[nH]c2c1CCCC2`, the MIC90 is > 100 µg/mL. For the compound `NNC(=O)c1cc(=O)[nH]c2c1CCC2`, the MIC90 is > 100 µg/mL. For `NNC(=O)c1cc(=O)[nH]c2ccccc12`, the MIC90 was > 100 µg/mL. As for `Cc1ccc2[nH]c(=O)cc(C(=O)NN)c2c1`, the MIC90 was > 100 µg/mL. As for `NNC(=O)c1cc(=O)[nH]c2ccc(F)cc12`, the MIC90 is > 100 µg/mL. For the compound `NNC(=O)c1cc(=O)[nH]c2ccc([N+](=O)[O-])cc12`, the MIC90 was > 100 µg/mL. Still for that read-out and setting: the result for `CCCn1c(=O)[nH]c(=O)c2c(C(=O)O)cc(=O)[nH]c21` reads > 100 µg/mL; that for `CCCn1c(=O)[nH]c(=O)c2c(C(=O)O)cc(Cl)nc21`, 91.7 µg/mL (≈ 323 µM). Consider `O=C(O)c1cc(O)nc(O)c1` [CITRAZINIC ACID], for which the MIC90 was > 50 µg/mL. In the case of `NNC(=O)c1ccncc1` [ISONIAZID], the MIC90 came out at 0.33 µg/mL (≈ 2.41 µM). For `COc1c(N2C[C@@H]3CCCN[C@@H]3C2)c(F)cc2c(=O)c(C(=O)O)cn(C3CC3)c12` [MOXIFLOXACIN], the MIC90 was 0.39 µg/mL (≈ 0.972 µM). `CO[C@H]1/C=C/O[C@@]2(C)Oc3c(C)c(O)c4c(O)c(c(/C=N/N5CCN(C)CC5)c(O)c4c3C2=O)NC(=O)/C(C)=C\C=C\[C@H](C)[C@H](O)[C@@H](C)[C@@H](O)[C@@H](C)[C@H](OC(C)=O)[C@@H]1C` [RIFAMPIN]: the MIC90 was found to be 0.05 µg/mL (≈ 0.0608 µM).

Another series has as its system Mycobacterium tuberculosis. The series can be described thus: Antitubercular activity against non-replicating Mycobacterium tuberculosis assessed as minimum concentration required to inhibit 90% growth after 10 days under anaerobic condition by luciferase-based low-oxygen recovery assay. Format: functional.
Conditions: not given
Put shortly:
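Non-replicating M. tuberculosis, low-oxygen recovery assay with luciferase read-out, run on compounds selected from the MABA screen. MIC taken as the lowest concentration inhibiting recovery of luciferase signal by ≥90% relative to bacteria-only controls. Rifampicin, isoniazid and moxifloxacin served as references.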
For `NNC(=O)c1ccncc1` [ISONIAZID], the “inhibition (INH)” value was 84%.

The same series, now with this note: Mycobacterium tuberculosis, 240 h.
Take `CCOC(=O)c1cc(Cl)[n+]([O-])c2ccc(C)cc12`: the MIC90 was determined as 3.65 µg/mL (≈ 13.7 µM). On the same count and under the same terms, the result for `CCOC(=O)c1cc(Cl)[n+]([O-])c2ccccc12` reads 7.3 µg/mL (≈ 29 µM); that for `CCOC(=O)c1cc(Cl)[n+]([O-])c2ccc(F)cc12`, 13.1 µg/mL (≈ 48.6 µM); that for `NNC(=O)c1ccncc1` [ISONIAZID], > 128 µg/mL. For the compound `COc1c(N2C[C@@H]3CCCN[C@@H]3C2)c(F)cc2c(=O)c(C(=O)O)cn(C3CC3)c12` [MOXIFLOXACIN], the MIC90 was found to be 15.9 µg/mL (≈ 39.7 µM).

Test system in another series: not listed separately
The series can be described thus: (§1) Cytotoxicity against african green monkey Vero cells after 72 hrs by MTS assay. Conditions: chlorocebus sabaeus, Vero cells; read-out: INH. Format: cell-based, Chlorocebus sabaeus. In general terms: Tetrazolium assays rely on reduction of a dye to a coloured formazan, in cell work by metabolically active cells.
Turning to `CCOC(=O)c1cc(Cl)[n+]([O-])c2ccc(C)cc12`, the cytotoxicity at 72 h came to 96%.

A further series concerns Vero. Described as §1. Format: cell-based, Chlorocebus sabaeus. Conditions: Chlorocebus sabaeus, Vero, 72 h.
As for `CCOC(=O)c1cc(Cl)[n+]([O-])c2ccc(C)cc12`, the concentration for half-maximal inhibition (IC50) is < 8 µg/mL.
